“And” between values parts separate entries of the source, which are not always exact repeats. Equal entries are not always repeated.
How the values were obtained:
Type in all cases: ADME, organism-based
Mus musculus [1] = test: The biodistribution time for [131 I ]L-HML-NGA radioactivity after concomitant administration of [131 I ]L-HML-NGA and [125 I ]L-HML-IT-NGA in mice. It is expressed as percent injected dose per liver; settings: in vivo
Summary of the method: (§1)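 Six-week-old male ddY mice were given one i.v. co-injection of a 131I/125I-labelled NGA pair, each diluted to 90 µg/mL protein in 0.1 M PBS pH 6.0 and mixed 1:1, giving 9 µg of each radioiodinated NGA per mouse. Groups of five were killed at 5, 15, 30 min, 1 h and 3 h. Organs were weighed and counted in a well counter. Values are % ID per organ, blood as % ID/g, mean (SD).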

Mus musculus [2] = test: The biodistribution time for [131 I ]L-HML-NGA radioactivity after concomitant administration of [131 I ]L-HML-NGA and [125 I ]MIH-NGA in mice. It is expressed as percent injected dose per gram of blood tissue.; settings: in vivo; summary of the method: as §1
Mus musculus [3] = test: The biodistribution time for [131 I ]L-HML-NGA radioactivity after concomitant administration of [131 I ]L-HML-NGA and [125 I ]MPH-NGA in mice. It is expressed as percent injected dose per intestine.; settings: in vivo; summary of the method: as §1
Mus musculus [4] = test: The biodistribution time for [131 I ]L-HML-NGA radioactivity after concomitant administration of [131 I ]L-HML-NGA and [125 I ]MPH-NGA in mice. It is expressed as percent injected dose per stomach.; settings: in vivo; summary of the method: as §1
Mus musculus [5] = test: The biodistribution time for [131 I ]L-HML-NGA radioactivity after concomitant administration of [[131 I ]L-HML-NGA and [125 I ]D-HML-NGA in mice. It is expressed as percent injected dose per kidney.; settings: in vivo; summary of the method: as §1
Mus musculus [6] = test: Biodistribution time for compound radioactivity after concomitant administration of compound and [125 I ]MIH-NGA in mice was expressed as % injected dose per liver after 15 min; settings: in vivo, 0.25 h; summary of the method: as §1
Homo sapiens = organism: Homo sapiens; test: The percent protein-bound radioactivity in NGAfractions following incubation of radioiodinated [131 I ]L-HML-NGA in human serum after 1 hour
Summary of the method: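 Conjugates were diluted to 0.5 mg/mL in 0.1 M PBS pH 6.0, and 20 µL was added to 230 µL of freshly prepared human serum. Samples were incubated at 37 °C and taken at 1, 3, 6 or 24 h. Protein-bound fraction (Rf 0) was separated from small metabolites (Rf 0.6-0.9) by paper chromatography in methanol-water 4:1. Protein-bound radioactivity was divided by the initial radiochemical purity. Values are mean (SD).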

[7] = Cumulative radioactivity exerted by [131 I ]L-HML-NGA in the feces at 24 hour postinjection of [131 I ]L-HML-NGA and [125 I ]D-HML-NGA.; settings: in vivo
Summary of the method: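 Mice received one i.v. co-injection of the dual-isotope NGA mixture, 9 µg of each radioiodinated protein, and were housed in metabolic cages for 24 h. Cumulative urine and feces were collected and counted. Values are % injected dose, mean (SD) of five animals, with a Student's paired t-test between the two co-administered conjugates.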

Mus musculus [8] = test: The biodistribution time for [131 I ]L-HML-NGA radioactivity after concomitant administration of [[131 I ]L-HML-NGA and [125 I ]L-HML-IT-NGA in mice. It is expressed as percent injected dose per kidney.; settings: in vivo; summary of the method: as §1
Mus musculus [9] = test: The biodistribution time for [131 I ]L-HML-NGA radioactivity after concomitant administration of [131 I ]L-HML-NGA and [125 I ]MIH-NGA in mice. It is expressed as percent injected dose per neck.; settings: in vivo; summary of the method: as §1
Mus musculus [10] = test: The biodistribution time for [131 I ]L-HML-NGA radioactivity after concomitant administration of [131 I ]L-HML-NGA and [125 I ]D-HML-NGA in mice. It is expressed as percent injected dose per stomach.; settings: in vivo; summary of the method: as §1
Mus musculus [11] = test: The biodistribution time for [131 I ]L-HML-NGA radioactivity after concomitant administration of [[131 I ]L-HML-NGA and [125 I ]MPH-NGA in mice. It is expressed as percent injected dose per kidney.; settings: in vivo; summary of the method: as §1

- Radioactivity (Mus musculus [1]): 54.25%
- Radioactivity (Mus musculus [6]): 54.33%
- Radioactivity (Homo sapiens): 99.78%
- Radioactivity [7]: 4.4%
SMILES: N[C@@H](CS)C(=O)SC1CC(=O)N(CCCC[C@H](NC(=O)CNC(=O)c2cccc([131I])c2)C(=O)O)C1=O (some centres not stated)
- Radioactivity (Mus musculus [2]): 1.22% and 2.93% and 1.48% and 0.58% and 0.43%
- Radioactivity (Mus musculus [3]): 0.66% and 4.66% and 4.59% and 5.75% and 5.43%
- Radioactivity (Mus musculus [4]): 0.26% and 0.57% and 0.3% and 0.29% and 0.33%
- Radioactivity (Mus musculus [5]): 1.07% and 4.49% and 1.55% and 0.61% and 0.27%
- Radioactivity (Mus musculus [8]): 0.28% and 4.91% and 4.92% and 0.96% and 0.21%
- Radioactivity (Mus musculus [9]): 0.07% and 0.25% and 0.12% and 0.05% and 0.03%
- Radioactivity (Mus musculus [10]): 0.2% and 0.5% and 0.88% and 0.78% and 0.69%
- Radioactivity (Mus musculus [11]): 0.76% and 5.3% and 2.3% and 0.31% and 0.13%

— ChEMBL document CHEMBL1130118, “A novel radioiodination reagent for protein radiopharmaceuticals with L-lysine as a plasma-stable metabolizable linkage to liberate m-iodohippuric acid after lysosomal proteolysis” (J Med Chem, 1997)
